Results published in ChEMBL document CHEMBL1137243, “Design, synthesis, and antifungal activities in vitro of novel tetrahydroisoquinoline compounds based on the structure of lanosterol 14alpha-demethylase (CYP51) of fungi” (2006).
Converted amounts (≈) assume the structure as drawn.

Legend:
Format in all cases: functional
Aspergillus fumigatus = test: Antifungal activity against Aspergillus fumigatus after 7 days; conditions: 168 h
In short: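 Filamentous-fungus MIC was determined by serial dilution in 96-well plates per NCCLS, using RPMI 1640 buffered with 0.165 M MOPS. Strains were ATCC or clinical isolates. Compounds in DMSO were diluted in growth medium. Growth was read at 7 days. MIC is the lowest concentration producing ≥80% inhibition of turbidity compared with control.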

Candida albicans = test: Antifungal activity against Candida albicans after 24 hrs
In short: (§1)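 Broth serial-dilution MIC in 96-well plates per NCCLS recommendations. Medium: RPMI 1640 buffered with 0.165 M MOPS. Strains were from ATCC or clinical isolates. Compounds were dissolved in DMSO and serially diluted in growth medium. Yeasts were incubated at 35 °C, read at 24 h for Candida and 72 h for C. neoformans. MIC is the lowest concentration giving ≥80% growth inhibition versus control (turbidity).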

Candida parapsilosis = test: Antifungal activity against Candida parapsilosis after 24 hrs; conditions: Lodderomyces parapsilosis; in short: as §1
Trichophyton rubrum = test: Antifungal activity against Trichophyton rubrum after 7 days; conditions: 168 h
In short: (§2)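 Dermatophytes were tested by NCCLS-based broth serial dilution in 96-well plates. Medium: RPMI 1640 with 0.165 M MOPS. Isolates were from ATCC or clinical sources. Compounds in DMSO were serially diluted in medium. Incubation was at 28 °C with the read at 7 days. MIC is the lowest concentration giving ≥80% turbidity reduction relative to the growth control.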

Microsporum canis = test: Antifungal activity against Microsporum canis after 7 days; conditions: 168 h; in short: as §2
Cryptococcus neoformans = test: Antifungal activity against Cryptococcus neoformans after 72 hrs; in short: as §1

## CCCCCCCN1CCc2cc(O)c(O)cc2C1
Aspergillus fumigatus
  MIC80: > 200 µg/mL
Candida albicans
  MIC80: > 200 µg/mL
Candida parapsilosis
  MIC80: 100 µg/mL (≈ 380 µM)
Trichophyton rubrum
  MIC80: > 200 µg/mL
Microsporum canis
  MIC80: > 200 µg/mL
Cryptococcus neoformans
  MIC80: 100 µg/mL (≈ 380 µM)

## CCCCCCCCCCCCCCCCN1CCc2cc(O)c(O)cc2C1
Aspergillus fumigatus
  MIC80: 200 µg/mL (≈ 513 µM)
Candida albicans
  MIC80: > 200 µg/mL
Candida parapsilosis
  MIC80: 100 µg/mL (≈ 257 µM)
Trichophyton rubrum
  MIC80: 200 µg/mL (≈ 513 µM)
Microsporum canis
  MIC80: > 200 µg/mL
Cryptococcus neoformans
  MIC80: 100 µg/mL (≈ 257 µM)

## OC(Cn1cncn1)(Cn1cncn1)c1ccc(F)cc1F [FLUCONAZOLE]
Aspergillus fumigatus
  MIC80: > 200 µg/mL
Candida albicans
  MIC80: 1.56 µg/mL (≈ 5.1 µM)
Candida parapsilosis
  MIC80: 50 µg/mL (≈ 163 µM)
Trichophyton rubrum
  MIC80: 25 µg/mL (≈ 81.6 µM)
Microsporum canis
  MIC80: 100 µg/mL (≈ 327 µM)
Cryptococcus neoformans
  MIC80: 6.25 µg/mL (≈ 20.4 µM)

## CCCCCCCCCN1CCc2cc(O)c(O)cc2C1
Aspergillus fumigatus
  MIC80: 200 µg/mL (≈ 686 µM)
Candida albicans
  MIC80: 200 µg/mL (≈ 686 µM)
Candida parapsilosis
  MIC80: 25 µg/mL (≈ 85.8 µM)
Trichophyton rubrum
  MIC80: 12.5 µg/mL (≈ 42.9 µM)
Microsporum canis
  MIC80: 50 µg/mL (≈ 172 µM)
Cryptococcus neoformans
  MIC80: 25 µg/mL (≈ 85.8 µM)

## CCCCCCCCN1CCc2cc(O)c(O)cc2C1
Aspergillus fumigatus
  MIC80: > 200 µg/mL
Candida albicans
  MIC80: > 200 µg/mL
Candida parapsilosis
  MIC80: 100 µg/mL (≈ 360 µM)
Trichophyton rubrum
  MIC80: 50 µg/mL (≈ 180 µM)
Microsporum canis
  MIC80: 50 µg/mL (≈ 180 µM)
Cryptococcus neoformans
  MIC80: 100 µg/mL (≈ 360 µM)

## CCCCCCCCCCCCN1CCc2cc(O)c(O)cc2C1
Aspergillus fumigatus
  MIC80: 50 µg/mL (≈ 150 µM)
Candida albicans
  MIC80: 50 µg/mL (≈ 150 µM)
Candida parapsilosis
  MIC80: 50 µg/mL (≈ 150 µM)
Trichophyton rubrum
  MIC80: 12.5 µg/mL (≈ 37.5 µM)
Microsporum canis
  MIC80: 12.5 µg/mL (≈ 37.5 µM)
Cryptococcus neoformans
  MIC80: 6.25 µg/mL (≈ 18.7 µM)

## CCCCCCCCCCN1CCc2cc(O)c(O)cc2C1
Aspergillus fumigatus
  MIC80: 50 µg/mL (≈ 164 µM)
Candida albicans
  MIC80: 100 µg/mL (≈ 327 µM)
Candida parapsilosis
  MIC80: 12.5 µg/mL (≈ 40.9 µM)
Trichophyton rubrum
  MIC80: 3.12 µg/mL (≈ 10.2 µM)
Microsporum canis
  MIC80: 12.5 µg/mL (≈ 40.9 µM)
Cryptococcus neoformans
  MIC80: 3.12 µg/mL (≈ 10.2 µM)

## CCCCCCN1CCc2cc(O)c(O)cc2C1
Aspergillus fumigatus
  MIC80: > 200 µg/mL
Candida albicans
  MIC80: > 200 µg/mL
Candida parapsilosis
  MIC80: 100 µg/mL (≈ 401 µM)
Trichophyton rubrum
  MIC80: > 200 µg/mL
Microsporum canis
  MIC80: > 200 µg/mL
Cryptococcus neoformans
  MIC80: 100 µg/mL (≈ 401 µM)

## CCCCCN1CCc2cc(O)c(O)cc2C1
Aspergillus fumigatus
  MIC80: > 200 µg/mL
Candida albicans
  MIC80: > 200 µg/mL
Candida parapsilosis
  MIC80: 100 µg/mL (≈ 425 µM)
Trichophyton rubrum
  MIC80: > 200 µg/mL
Microsporum canis
  MIC80: > 200 µg/mL
Cryptococcus neoformans
  MIC80: 100 µg/mL (≈ 425 µM)

## CCCCCCCCCCCCCCN1CCc2cc(O)c(O)cc2C1
Aspergillus fumigatus
  MIC80: > 200 µg/mL
Candida albicans
  MIC80: 50 µg/mL (≈ 138 µM)
Candida parapsilosis
  MIC80: 50 µg/mL (≈ 138 µM)
Trichophyton rubrum
  MIC80: 25 µg/mL (≈ 69.1 µM)
Microsporum canis
  MIC80: 12.5 µg/mL (≈ 34.6 µM)
Cryptococcus neoformans
  MIC80: 6.25 µg/mL (≈ 17.3 µM)
